≈ marks a conversion by molar mass, not a printed value. Calls of active or inactive are those of the source.
Columns and labels:
[1] = system: Enterococcus faecalis; test: Antibacterial activity against vancomycin-resistant and teicoplanin-sensitive Enterococcus faecalis ATCC 51299 harboring vanB gene after 18 hrs by broth microdilution method; type: functional; conditions: ATCC 51299, 18 h
[2] = system: Enterococcus faecalis; test: Antibacterial activity against vancomycin and teicoplanin-resistant Enterococcus faecalis 15376 harboring vanA gene after 18 hrs by broth microdilution method; type: functional; conditions: Enterococcus faecalis, 15376, 18 h
[3] = system: Staphylococcus epidermidis; test: Antibacterial activity against biofilm of Staphylococcus epidermidis ATCC 35984 after 18 hrs by broth microdilution method; type: functional; conditions: RP62A
[4] = system: Staphylococcus aureus; test: Antibacterial activity against methicillin-sensitive Staphylococcus aureus ATCC 33591 after 18 hrs by broth microdilution method; type: functional; conditions: ATCC 33591, 18 h
[5] = system: Staphylococcus aureus; test: Antibacterial activity against methicillin-sensitive Staphylococcus aureus ATCC 29213 after 18 hrs by broth microdilution method; type: functional; conditions: ATCC 29213, 18 h
[6] = system: Enterococcus faecalis; test: Bactericidal activity against vancomycin and teicoplanin-resistant Enterococcus faecalis 15376 harboring vanA gene after overnight incubation; type: functional
[7] = system: Bacillus subtilis; test: Bactericidal activity against Bacillus subtilis ATCC 6633 after overnight incubation; type: functional
[8] = system: Staphylococcus epidermidis; test: Antibacterial activity against Staphylococcus epidermidis after 18 hrs by broth microdilution method; type: functional
[9] = system: Bacillus subtilis; test: Antibacterial activity against Bacillus subtilis ATCC 6633 after 18 hrs by broth microdilution method; type: functional; conditions: ATCC 6633, 18 h
[10] = system: Staphylococcus aureus; test: Bactericidal activity against methicillin-sensitive Staphylococcus aureus ATCC 29213 after overnight incubation; type: functional
[11] = system: Staphylococcus aureus; test: Bactericidal activity against methicillin-sensitive Staphylococcus aureus ATCC 33591 after overnight incubation; type: functional
[12] = system: Enterococcus faecalis; test: Antibacterial activity against vancomycin and teicoplanin-sensitive Enterococcus faecalis ATCC 29212 after 18 hrs by broth microdilution method; type: functional; conditions: ATCC 29212, 18 h
[13] = system: Enterococcus faecalis; test: Bactericidal activity against vancomycin-resistant and teicoplanin-sensitive Enterococcus faecalis ATCC 51299 harboring vanB gene after overnight incubation; type: functional
[14] = system: Enterococcus faecalis; test: Bactericidal activity against vancomycin and teicoplanin-sensitive Enterococcus faecalis ATCC 29212 after overnight incubation; type: functional
[15] = system: Influenza B virus; test: Antiviral activity against Influenza B virus (B/Hong Kong/5/72) assessed as cell viability at subtoxic concentration by cell-based MTS assay; type: functional; conditions: B/Hong Kong/05/1972
[16] = system: Staphylococcus epidermidis; test: Bactericidal activity against biofilm of Staphylococcus epidermidis ATCC 35984 after overnight incubation; type: functional; conditions: RP62A
[17] = system: H3N2 subtype; test: Antiviral activity against Influenza A virus (A/Hong Kong/7/87(H3N2)) assessed as inhibition of virus-induced cytopathic effect at highest concentration by cell-based assay; type: functional, organism-based; conditions: A/Hong Kong/7/1987(H3N2)
How it was run: (§1)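 Virus-induced cytopathic effect is scored visually in infected cell cultures. EC50 is defined as the compound concentration producing 50% inhibition of the CPE. A compound is recorded as not active when there is no inhibition at the highest concentration tested or at a subtoxic concentration.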

[18] = system: H3N2 subtype; test: Antiviral activity against Influenza A virus (A/Hong Kong/7/87(H3N2)) assessed as cell viability at subtoxic concentration by cell-based MTS assay; type: functional, organism-based; conditions: A/Hong Kong/7/1987(H3N2)
[19] = system: Influenza B virus; test: Antiviral activity against Influenza B virus (B/Hong Kong/5/72) assessed as inhibition of virus-induced cytopathic effect at highest concentration by cell-based assay; type: functional; conditions: B/Hong Kong/05/1972; how it was run: as §1
[20] = system: Influenza A virus; test: Antiviral activity against Influenza A virus (A/Puerto Rico/8/34(H1N1)) assessed as cell viability at subtoxic concentration by cell-based MTS assay; type: functional, organism-based; conditions: A/Puerto Rico/8/1934(H1N1)
[21] = system: Staphylococcus epidermidis; test: Bactericidal activity against Staphylococcus epidermidis after overnight incubation; type: functional
[22] = system: Influenza A virus; test: Antiviral activity against Influenza A virus (A/Puerto Rico/8/34(H1N1)) assessed as inhibition of virus-induced cytopathic effect at highest concentration by cell-based assay; type: functional, organism-based; conditions: A/Puerto Rico/8/1934(H1N1); how it was run: as §1

With `CC(=O)N[C@H]1[C@H](O[C@@H]2c3ccc(c(Cl)c3)Oc3cc4cc(c3O)Oc3ccc(cc3Cl)C[C@H]3NC(=O)[C@H](n5cc(COc6ccc(-c7ccccc7)cc6)nn5)c5ccc(O)c(c5)Oc5cc(O)cc(c5)[C@H](NC3=O)C(=O)N[C@H]4C(=O)N[C@H]3C(=O)N[C@@H]2C(=O)N[C@@H](C(=O)O)c2cc(O)cc(O)c2-c2cc3ccc2O)O[C@H](CO)[C@@H](O)[C@@H]1O` the MIC [1] was 0.5 µg/mL (≈ 0.306 µM), the MIC [2] was 0.5 µg/mL (≈ 0.306 µM) and the MIC [3] was 0.5 µg/mL (≈ 0.306 µM). It also gave an MIC [4] of 0.5 µg/mL (≈ 0.306 µM), an MIC [5] of 0.5 µg/mL (≈ 0.306 µM) and an MBC [6] of 0.25 µg/mL (≈ 0.153 µM). For the same molecule, the MBC [7] was 0.25 µg/mL (≈ 0.153 µM), the MIC [8] was 0.5 µg/mL (≈ 0.306 µM) and the MIC [9] was 0.5 µg/mL (≈ 0.306 µM). The MBC [10] was 0.25 µg/mL (≈ 0.153 µM), the MBC [11] was 0.25 µg/mL (≈ 0.153 µM) and the MIC [12] was 0.5 µg/mL (≈ 0.306 µM). For the same molecule, the MBC [13] was 0.25 µg/mL (≈ 0.153 µM) and the MBC [14] was 0.25 µg/mL (≈ 0.153 µM).

`COC(=O)[C@@H]1NC(=O)[C@H]2NC(=O)[C@H](NC(=O)[C@@H]3NC(=O)[C@H]4NC(=O)[C@@H](Cc5ccc(c(Cl)c5)Oc5cc3cc(c5O)Oc3ccc(cc3Cl)[C@H]2O[C@@H]2O[C@H](CO)[C@@H](O)[C@H](O)[C@H]2NC(C)=O)NC(=O)[C@H](N=[N+]=[N-])c2ccc(O)c(c2)Oc2cc(O)cc4c2)c2ccc(O)c(c2)-c2c(O)cc(O)cc21` was tested, and the inhibition [15] was “inactive”, the MBC [16] was 8 µg/mL (≈ 5.55 µM) and the MIC [1] was 16 µg/mL (≈ 11.1 µM). For the same molecule, the MIC [2] was 16 µg/mL (≈ 11.1 µM), the MIC [3] was 8 µg/mL (≈ 5.55 µM) and the inhibition [17] was “inactive”. For the same molecule, the MIC [4] was 4 µg/mL (≈ 2.77 µM), the MIC [5] was 4 µg/mL (≈ 2.77 µM) and the MBC [6] was 256 µg/mL (≈ 178 µM). The inhibition [18] was “inactive”, the inhibition [19] was “inactive” and the MBC [7] was 8 µg/mL (≈ 5.55 µM). The MIC [8] was 4 µg/mL (≈ 2.77 µM), the MIC [9] was 8 µg/mL (≈ 5.55 µM) and the inhibition [20] was “inactive”. For the same molecule, the MBC [10] was 8 µg/mL (≈ 5.55 µM), the MBC [11] was 8 µg/mL (≈ 5.55 µM) and the MBC [21] was 4 µg/mL (≈ 2.77 µM). For the same molecule, the MIC [12] was 16 µg/mL (≈ 11.1 µM), the MBC [13] was 256 µg/mL (≈ 178 µM) and the inhibition [22] was “inactive”. For the same molecule, the MBC [14] was 256 µg/mL (≈ 178 µM).

With `CCCCCCCCCCOCc1cn([C@H]2C(=O)N[C@@H]3Cc4ccc(c(Cl)c4)Oc4cc5cc(c4O)Oc4ccc(cc4Cl)[C@@H](O[C@@H]4O[C@H](CO)[C@@H](O)[C@H](O)[C@H]4NC(C)=O)[C@@H]4NC(=O)[C@H](NC(=O)[C@@H]5NC(=O)[C@@H](NC3=O)c3cc(O)cc(c3)Oc3cc2ccc3O)c2ccc(O)c(c2)-c2c(O)cc(O)cc2[C@H](C(=O)OC)NC4=O)nn1` the inhibition [15] was “inactive”, the MBC [16] was 1 µg/mL (≈ 0.61 µM) and the MIC [1] was 2 µg/mL (≈ 1.22 µM). For the same molecule, the MIC [2] was 2 µg/mL (≈ 1.22 µM), the MIC [3] was 1 µg/mL (≈ 0.61 µM) and the inhibition [17] was “inactive”. For the same molecule, the MIC [4] was 0.5 µg/mL (≈ 0.305 µM), the MIC [5] was 1 µg/mL (≈ 0.61 µM) and the MBC [6] was 256 µg/mL (≈ 156 µM). For the same molecule, the inhibition [18] was “inactive”, the inhibition [19] was “inactive” and the MBC [7] was 4 µg/mL (≈ 2.44 µM). For the same molecule, the MIC [8] was 1 µg/mL (≈ 0.61 µM), the MIC [9] was 2 µg/mL (≈ 1.22 µM) and the inhibition [20] was “inactive”. It also gave an MBC [10] of 1 µg/mL (≈ 0.61 µM), an MBC [11] of 0.5 µg/mL (≈ 0.305 µM) and an MBC [21] of 1 µg/mL (≈ 0.61 µM). The MIC [12] was 2 µg/mL (≈ 1.22 µM), the MBC [13] was 128 µg/mL (≈ 78.1 µM) and the inhibition [22] was “inactive”. The MBC [14] was 256 µg/mL (≈ 156 µM).

With `COC(=O)[C@@H]1NC(=O)[C@H]2NC(=O)[C@H](NC(=O)[C@@H]3NC(=O)[C@H]4NC(=O)[C@H](NC(=O)[C@H](n5cc(COc6ccc(-c7ccccc7)cc6)nn5)c5ccc(O)c(c5)Oc5cc4cc(O)c5C)[C@H](O)c4ccc(cc4)Oc4cc3cc(c4O)Oc3ccc(cc3)[C@H]2O)c2ccc(O)c(c2)-c2c(O)cc(O)cc21` the inhibition [15] was “inactive”, the MIC [1] was greater than 256 µg/mL and the MIC [2] was greater than 256 µg/mL. The MIC [3] was greater than 256 µg/mL, the inhibition [17] was “inactive” and the MIC [4] was greater than 256 µg/mL. The MIC [5] was greater than 256 µg/mL, the inhibition [18] was “inactive” and the inhibition [19] was “inactive”. For the same molecule, the MIC [8] was greater than 256 µg/mL, the MIC [9] was greater than 256 µg/mL and the inhibition [20] was “inactive”. For the same molecule, the MIC [12] was greater than 256 µg/mL and the inhibition [22] was “inactive”.

— ChEMBL document CHEMBL1156074, “Diazo transfer-click reaction route to new, lipophilic teicoplanin and ristocetin aglycon derivatives with high antibacterial and anti-influenza virus activity: an aggregation and receptor binding study” (J Med Chem, 2009)
